Series [1] has as its target T1, Alpha-2A adrenergic receptor (Homo sapiens) (UniProt P08913).
T1 sequence (whole entry): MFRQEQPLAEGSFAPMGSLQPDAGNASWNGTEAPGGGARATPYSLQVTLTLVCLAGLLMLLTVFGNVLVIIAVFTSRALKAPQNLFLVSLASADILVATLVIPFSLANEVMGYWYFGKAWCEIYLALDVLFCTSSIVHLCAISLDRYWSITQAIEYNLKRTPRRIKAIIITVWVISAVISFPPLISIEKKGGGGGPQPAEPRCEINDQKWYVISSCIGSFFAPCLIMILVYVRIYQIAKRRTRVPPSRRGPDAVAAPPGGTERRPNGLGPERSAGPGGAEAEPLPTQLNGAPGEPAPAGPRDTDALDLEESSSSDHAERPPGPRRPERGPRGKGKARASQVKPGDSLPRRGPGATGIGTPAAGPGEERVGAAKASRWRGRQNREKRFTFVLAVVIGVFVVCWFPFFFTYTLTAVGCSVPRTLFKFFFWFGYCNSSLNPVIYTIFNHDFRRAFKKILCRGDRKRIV
In words: Inhibition of adrenergic alpha-2A receptor (unknown origin) at 10 uM relative to control.

The target of series [2] is 5-hydroxytryptamine receptor 5A (Homo sapiens) (UniProt P47898). Put plainly: Inhibition of 5-HT5A receptor (unknown origin) at 10 uM relative to control.
Sequence of 5-hydroxytryptamine receptor 5A (Homo sapiens) (P47898 whole entry): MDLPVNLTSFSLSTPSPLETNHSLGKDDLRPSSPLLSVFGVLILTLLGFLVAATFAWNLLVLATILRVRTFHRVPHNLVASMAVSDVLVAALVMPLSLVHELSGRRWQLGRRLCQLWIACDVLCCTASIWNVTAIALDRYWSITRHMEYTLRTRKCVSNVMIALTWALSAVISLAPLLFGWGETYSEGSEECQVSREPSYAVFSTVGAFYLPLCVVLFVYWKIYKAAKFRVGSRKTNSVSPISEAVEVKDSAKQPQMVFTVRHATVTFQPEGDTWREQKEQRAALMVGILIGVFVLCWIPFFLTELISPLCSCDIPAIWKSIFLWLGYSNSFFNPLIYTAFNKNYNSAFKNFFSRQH
Series [3] in a line: Toxicity in ip dosed albino Sprague-Dawley rat assessed as behavioral changes measured at 0.25 to 4 hrs. Conditions: in vivo. Type of series: organism-based. The essentials: (§1)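 Male albino Sprague-Dawley rats given compound intraperitoneally or orally (NINDS ASP); neurological impairment judged from behavioral toxicity effects. Preset screening doses (e.g., 30 mg/kg); for adequately active compounds, TD50 (mg/kg, 95% confidence intervals) derived from dose–effect data at time of peak effect.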

The target in series [4] is Beta-3 adrenergic receptor (Homo sapiens) (UniProt P13945). Put plainly: Inhibition of adrenergic beta-3 receptor (unknown origin) at 10 uM relative to control.
Sequence of Beta-3 adrenergic receptor (Homo sapiens) (P13945 whole entry, looked up): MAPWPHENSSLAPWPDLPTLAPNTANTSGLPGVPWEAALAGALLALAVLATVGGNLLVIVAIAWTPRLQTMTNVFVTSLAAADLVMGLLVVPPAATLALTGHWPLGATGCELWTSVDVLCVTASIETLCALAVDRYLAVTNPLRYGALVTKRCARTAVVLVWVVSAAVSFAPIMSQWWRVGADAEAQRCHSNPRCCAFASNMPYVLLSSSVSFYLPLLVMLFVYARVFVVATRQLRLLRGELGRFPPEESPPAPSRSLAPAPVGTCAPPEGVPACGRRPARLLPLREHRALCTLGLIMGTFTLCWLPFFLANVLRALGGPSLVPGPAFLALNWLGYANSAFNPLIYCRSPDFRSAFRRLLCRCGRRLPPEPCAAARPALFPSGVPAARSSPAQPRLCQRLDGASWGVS
Series [5] has as its target D(1B) dopamine receptor (Homo sapiens) (UniProt P21918). In words: Inhibition of dopaminergic D5 receptor (unknown origin) at 10 uM relative to control.
For series [6], the target named is 5-hydroxytryptamine receptor 1D (Homo sapiens) (UniProt P28221). In words: Inhibition of 5-HT1D receptor (unknown origin) at 10 uM relative to control.
Sequence of 5-hydroxytryptamine receptor 1D (Homo sapiens) (P28221 whole entry): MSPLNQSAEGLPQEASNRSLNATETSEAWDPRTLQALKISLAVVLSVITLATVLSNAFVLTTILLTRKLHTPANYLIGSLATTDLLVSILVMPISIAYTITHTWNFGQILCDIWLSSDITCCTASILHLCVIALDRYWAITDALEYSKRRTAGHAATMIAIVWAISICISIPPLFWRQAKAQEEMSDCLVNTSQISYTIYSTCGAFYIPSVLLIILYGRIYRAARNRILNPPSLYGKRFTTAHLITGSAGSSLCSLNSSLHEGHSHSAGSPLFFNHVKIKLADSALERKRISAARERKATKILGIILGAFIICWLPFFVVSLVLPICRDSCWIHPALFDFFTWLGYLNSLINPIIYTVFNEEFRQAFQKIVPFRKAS
Series [7] has as its system Rattus norvegicus. In words: Anticonvulsant activity in po dosed albino Sprague-Dawley rat assessed as protection against maximal electroshock-induced seizures measured at 0.25 to 4 hrs. Format: functional. The essentials:
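Screened under the NINDS ASP in male albino Carworth Farms No. 1 mice (ip) or male albino Sprague-Dawley rats (ip or po), using MES, 6 Hz (32 mA) and subcutaneous pentylenetetrazol seizure tests. Initial qualitative tests used preset doses (e.g., 30, 50, 100 mg/kg). ED50 values with 95% confidence intervals came from dose–response data collected at the time of peak effect.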
(In the maximal electroshock model the usual endpoint is tonic extension of the hind limbs.)

Series [8] addresses Muscarinic acetylcholine receptor M3 (Homo sapiens) (UniProt P20309). In words: Inhibition of muscarinergic M3 receptor (unknown origin) at 10 uM relative to control.
Series [9] concerns the target Kappa-type opioid receptor (Homo sapiens) (UniProt P41145). Put plainly: Inhibition of kappa opioid receptor (unknown origin) at 10 uM relative to control.
Series [10] concerns the target D(1A) dopamine receptor (Homo sapiens) (UniProt P21728). In words: Inhibition of dopaminergic D1 receptor (unknown origin) at 10 uM relative to control.
The species named for series [11] is Rattus norvegicus. Put plainly: Inhibition of BZP receptor in rat brain at 10 uM relative to control. Format: tissue-based.
The target of series [12] is T2, Muscarinic acetylcholine receptor M2 (Homo sapiens) (UniProt P08172).
T2 sequence (whole entry): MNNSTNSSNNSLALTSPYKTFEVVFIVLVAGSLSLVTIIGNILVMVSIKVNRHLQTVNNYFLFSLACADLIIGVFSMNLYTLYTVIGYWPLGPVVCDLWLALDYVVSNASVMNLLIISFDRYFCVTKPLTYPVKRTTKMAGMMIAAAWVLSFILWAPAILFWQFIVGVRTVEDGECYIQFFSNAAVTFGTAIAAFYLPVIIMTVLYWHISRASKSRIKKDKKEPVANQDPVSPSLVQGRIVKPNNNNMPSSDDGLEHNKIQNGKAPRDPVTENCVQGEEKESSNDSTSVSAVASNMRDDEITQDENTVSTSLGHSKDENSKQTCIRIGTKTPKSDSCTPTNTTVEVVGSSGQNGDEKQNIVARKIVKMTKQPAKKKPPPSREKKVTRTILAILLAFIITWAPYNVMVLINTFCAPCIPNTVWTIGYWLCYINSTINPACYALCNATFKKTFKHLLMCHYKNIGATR
Put plainly: Inhibition of muscarinergic M2 receptor (unknown origin) at 10 uM relative to control.

Series [13] has as its target 5-hydroxytryptamine receptor 2B (Homo sapiens) (UniProt P41595). In words: Inhibition of 5-HT2B receptor (unknown origin) at 10 uM relative to control.
Series [14] is described as follows: Toxicity in po dosed albino Sprague-Dawley rat assessed as behavioral changes measured at 0.25 to 4 hrs. Type of series: organism-based. Conditions: in vivo. The essentials: as §1
Series [15] addresses Histamine H1 receptor (Homo sapiens) (UniProt P35367). Put plainly: Inhibition of histamine H1 receptor (unknown origin) at 10 uM relative to control.
For series [16], the target named is D(3) dopamine receptor (Homo sapiens) (UniProt P35462). Put plainly: Inhibition of dopaminergic D3 receptor (unknown origin) at 10 uM relative to control.
Series [17] deals with 5-hydroxytryptamine receptor 7 (Homo sapiens) (UniProt P34969). In words: Inhibition of 5-HT7 receptor (unknown origin) at 10 uM relative to control.
Sequence of 5-hydroxytryptamine receptor 7 (Homo sapiens) (P34969 whole entry): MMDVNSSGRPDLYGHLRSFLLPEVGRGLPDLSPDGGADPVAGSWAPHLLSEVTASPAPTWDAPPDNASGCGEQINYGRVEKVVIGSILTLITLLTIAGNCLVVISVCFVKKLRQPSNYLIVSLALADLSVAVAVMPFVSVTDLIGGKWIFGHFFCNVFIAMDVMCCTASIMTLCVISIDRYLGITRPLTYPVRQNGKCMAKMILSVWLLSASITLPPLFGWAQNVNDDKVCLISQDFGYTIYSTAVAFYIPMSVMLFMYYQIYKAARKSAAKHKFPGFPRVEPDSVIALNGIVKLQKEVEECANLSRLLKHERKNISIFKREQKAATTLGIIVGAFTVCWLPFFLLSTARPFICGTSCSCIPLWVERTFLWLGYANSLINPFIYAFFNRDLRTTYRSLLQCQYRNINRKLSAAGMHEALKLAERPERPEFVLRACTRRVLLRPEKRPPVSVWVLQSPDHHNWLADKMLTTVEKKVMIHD
Series [18] concerns the target Sodium-dependent serotonin transporter (Homo sapiens) (UniProt P31645). Put plainly: Inhibition of SERT (unknown origin) at 10 uM relative to control.
The species named for another series is Homo sapiens. Put plainly: Inhibition of sigma-2 receptor (unknown origin) at 10 uM relative to control.
Series [19] has as its target T3, Alpha-2C adrenergic receptor (Homo sapiens) (UniProt P18825).
T3 sequence (whole entry): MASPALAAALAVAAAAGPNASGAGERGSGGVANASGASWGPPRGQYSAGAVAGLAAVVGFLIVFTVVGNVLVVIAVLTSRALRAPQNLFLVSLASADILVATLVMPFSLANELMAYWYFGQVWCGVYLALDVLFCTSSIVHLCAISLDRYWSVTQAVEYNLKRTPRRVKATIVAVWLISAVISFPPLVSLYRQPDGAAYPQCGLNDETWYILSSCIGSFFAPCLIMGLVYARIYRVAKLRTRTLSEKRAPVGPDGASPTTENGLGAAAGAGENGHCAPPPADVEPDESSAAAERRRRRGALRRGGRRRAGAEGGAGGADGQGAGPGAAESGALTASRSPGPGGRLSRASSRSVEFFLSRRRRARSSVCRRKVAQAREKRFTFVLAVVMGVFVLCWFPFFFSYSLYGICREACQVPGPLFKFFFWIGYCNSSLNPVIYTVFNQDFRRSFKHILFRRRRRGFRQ
In words: Inhibition of adrenergic alpha-2C receptor (unknown origin) at 10 uM relative to control.

A short description of series [20]: Solubility of the compound in water at 300 uM. Format: physicochemical. The essentials: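 Hydrochloride salts checked for dissolution in water at 300 µM.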

Molecules are shown by their SMILES.

The text below walks through data of ChEMBL document CHEMBL3091364, “Benzyloxybenzylammonium chlorides: Simple amine salts that display anticonvulsant activity” (Bioorg Med Chem, 2013).

The term inhibition denotes the change of the read-out against control, counted positive when it falls. Broadly, the TD50 is the dose at which the toxic effect under study appears in half of the subjects. As usually defined, the ED50 is the midpoint of the dose-response relation.

Sequence of D(1A) dopamine receptor (Homo sapiens) (P21728 whole entry): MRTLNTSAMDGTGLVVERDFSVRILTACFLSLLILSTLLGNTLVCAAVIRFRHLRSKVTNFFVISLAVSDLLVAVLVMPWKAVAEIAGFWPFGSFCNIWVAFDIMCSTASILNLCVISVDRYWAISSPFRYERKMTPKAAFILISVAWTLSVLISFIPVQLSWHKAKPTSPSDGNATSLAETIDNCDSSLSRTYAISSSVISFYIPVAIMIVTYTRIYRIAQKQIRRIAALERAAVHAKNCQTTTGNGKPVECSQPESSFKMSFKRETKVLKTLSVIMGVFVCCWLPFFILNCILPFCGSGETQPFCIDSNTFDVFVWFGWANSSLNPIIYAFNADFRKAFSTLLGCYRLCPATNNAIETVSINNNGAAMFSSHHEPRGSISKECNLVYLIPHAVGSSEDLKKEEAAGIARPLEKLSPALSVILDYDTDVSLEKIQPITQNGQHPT
Sequence of 5-hydroxytryptamine receptor 2B (Homo sapiens) (P41595 whole entry): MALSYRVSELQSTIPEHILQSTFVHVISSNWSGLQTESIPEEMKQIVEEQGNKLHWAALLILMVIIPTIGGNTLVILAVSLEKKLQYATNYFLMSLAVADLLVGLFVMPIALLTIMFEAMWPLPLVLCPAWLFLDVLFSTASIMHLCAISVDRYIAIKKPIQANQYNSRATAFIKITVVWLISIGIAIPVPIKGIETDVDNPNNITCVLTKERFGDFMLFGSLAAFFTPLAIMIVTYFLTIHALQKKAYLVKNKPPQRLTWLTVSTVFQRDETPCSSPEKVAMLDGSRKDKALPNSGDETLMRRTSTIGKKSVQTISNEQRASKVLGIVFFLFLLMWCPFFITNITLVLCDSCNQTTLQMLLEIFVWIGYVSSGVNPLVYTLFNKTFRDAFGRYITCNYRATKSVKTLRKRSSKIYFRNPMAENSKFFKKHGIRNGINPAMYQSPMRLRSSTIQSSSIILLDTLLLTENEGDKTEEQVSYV
Sequence of Sodium-dependent serotonin transporter (Homo sapiens) (P31645 whole entry, looked up): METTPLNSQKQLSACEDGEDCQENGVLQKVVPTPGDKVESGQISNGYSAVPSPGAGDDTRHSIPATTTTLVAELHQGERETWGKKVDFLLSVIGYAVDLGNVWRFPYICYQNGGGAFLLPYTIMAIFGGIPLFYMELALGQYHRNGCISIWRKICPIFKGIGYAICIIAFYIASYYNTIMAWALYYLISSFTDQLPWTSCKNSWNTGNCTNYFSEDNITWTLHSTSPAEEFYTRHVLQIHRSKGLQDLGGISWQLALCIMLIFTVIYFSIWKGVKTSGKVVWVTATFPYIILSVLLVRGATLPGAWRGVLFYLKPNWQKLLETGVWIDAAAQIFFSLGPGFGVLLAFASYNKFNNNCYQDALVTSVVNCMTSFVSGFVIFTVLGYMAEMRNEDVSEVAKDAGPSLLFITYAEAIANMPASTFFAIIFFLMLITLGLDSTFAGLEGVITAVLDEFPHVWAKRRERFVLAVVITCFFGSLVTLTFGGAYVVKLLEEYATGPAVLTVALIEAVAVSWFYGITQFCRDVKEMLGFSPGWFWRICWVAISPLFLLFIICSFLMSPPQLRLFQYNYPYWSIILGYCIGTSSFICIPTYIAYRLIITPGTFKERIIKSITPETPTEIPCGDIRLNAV
Sequence of Kappa-type opioid receptor (Homo sapiens) (P41145 whole entry): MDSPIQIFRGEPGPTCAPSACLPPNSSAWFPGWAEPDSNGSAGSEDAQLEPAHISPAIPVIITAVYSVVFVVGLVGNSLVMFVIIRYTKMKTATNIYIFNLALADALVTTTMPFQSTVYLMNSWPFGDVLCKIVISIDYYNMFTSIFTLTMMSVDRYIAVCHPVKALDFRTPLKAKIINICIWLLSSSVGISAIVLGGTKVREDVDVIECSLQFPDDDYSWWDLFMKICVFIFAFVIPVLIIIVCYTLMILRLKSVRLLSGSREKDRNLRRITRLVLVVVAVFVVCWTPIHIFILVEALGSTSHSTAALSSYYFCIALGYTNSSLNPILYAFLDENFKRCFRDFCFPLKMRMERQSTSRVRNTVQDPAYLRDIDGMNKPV
Sequence of Muscarinic acetylcholine receptor M3 (Homo sapiens) (P20309 whole entry, looked up): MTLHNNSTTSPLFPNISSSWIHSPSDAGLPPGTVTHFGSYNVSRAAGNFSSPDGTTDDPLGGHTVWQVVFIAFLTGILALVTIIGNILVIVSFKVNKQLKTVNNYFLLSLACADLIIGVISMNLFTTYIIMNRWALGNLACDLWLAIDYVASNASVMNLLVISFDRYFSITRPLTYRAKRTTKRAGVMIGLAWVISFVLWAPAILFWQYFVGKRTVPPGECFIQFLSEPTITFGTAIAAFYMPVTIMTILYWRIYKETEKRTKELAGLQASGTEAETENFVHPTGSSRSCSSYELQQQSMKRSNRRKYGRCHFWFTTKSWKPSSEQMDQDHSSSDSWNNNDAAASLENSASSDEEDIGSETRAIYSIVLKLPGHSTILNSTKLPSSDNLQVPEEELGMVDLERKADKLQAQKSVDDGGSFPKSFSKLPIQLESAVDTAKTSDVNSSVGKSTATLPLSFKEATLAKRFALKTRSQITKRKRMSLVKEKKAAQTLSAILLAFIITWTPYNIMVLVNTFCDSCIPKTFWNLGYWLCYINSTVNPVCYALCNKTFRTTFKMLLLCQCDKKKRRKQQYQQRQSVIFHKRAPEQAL
Sequence of Histamine H1 receptor (Homo sapiens) (P35367 whole entry): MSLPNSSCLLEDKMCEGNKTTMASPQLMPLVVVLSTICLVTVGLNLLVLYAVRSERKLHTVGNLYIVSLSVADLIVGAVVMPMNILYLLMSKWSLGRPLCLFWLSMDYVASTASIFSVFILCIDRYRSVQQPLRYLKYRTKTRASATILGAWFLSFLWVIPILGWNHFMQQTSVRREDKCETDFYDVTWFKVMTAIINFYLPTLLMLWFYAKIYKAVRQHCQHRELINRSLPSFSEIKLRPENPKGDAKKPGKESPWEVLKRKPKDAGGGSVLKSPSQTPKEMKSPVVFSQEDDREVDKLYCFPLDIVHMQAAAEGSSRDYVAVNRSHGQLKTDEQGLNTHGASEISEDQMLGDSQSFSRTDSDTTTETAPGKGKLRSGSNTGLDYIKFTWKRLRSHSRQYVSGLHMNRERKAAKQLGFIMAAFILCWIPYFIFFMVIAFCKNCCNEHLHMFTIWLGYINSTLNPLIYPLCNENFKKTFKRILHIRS

As to `Cl.NCc1ccc(OCc2cccc(OC(F)(F)F)c2)cc1`, the inhibition in series [1] was 47%; in [2], 0.2%; in [4], 13.6%; in [5], 0.4%; in series [6], 12.3%; in series [8], -3.5%. Moreover, the inhibition in series [9] was 9.8%; in series [10], -3.3%; in the series listed under Rattus norvegicus [11], 19.8%; in series [12], 4.5%; in series [13], 51.4%; in [15] it was 12.1%. The inhibition in [16] was found to be 33.5%; in series [17], 43.6%; in series [18], 55.7%; in the series filed under Homo sapiens it was 87.5%; in series [19], 46.6%. Further, the TD50 in [3] and in [14] was over 30 mg/kg each time. Also, the ED50 with Rattus norvegicus [7] is over 30 mg/kg. For the same molecule, the solubility entry in series [20] is given as “soluble”.

For `Cl.NCc1ccc(OCc2cccc(Cl)c2)cc1`, the inhibition in [1] is 74%; in series [2] it was 44.9%; in series [4], 16.9%; in series [5], -1.6%; in [6], -0.7%; in series [8], 11.9%. For the same molecule, the inhibition in series [9] was 13.9%; in [10], 2.9%; in the series filed under Rattus norvegicus [11] it was -4.4%; in [12] it was 13.1%; in series [13] it was 39.8%; in series [15], 1.4%. The inhibition in series [16] is 38.1%; in series [17], -1.9%; in series [18], 76.5%; in the series filed under Homo sapiens, 80.5%; in [19] it was 81.1%. Further, the TD50 in series [3] and in series [14] was over 30 mg/kg in each case. Also, the ED50 in the series on Rattus norvegicus [7] is over 30 mg/kg. Further, the solubility result in [20] is on record as “soluble”.

For the molecule `Cl.NCc1ccc(OCc2ccc(F)cc2)cc1`, the inhibition in series [1] was 55.4%; in [2], 8.5%; in [4], 5%; in series [5], 1%; in series [6], 12.7%; in [8], 7%. Also, the inhibition was 14.2% in series [9]; -1.9% in series [10]; 8.9% in the series filed under Rattus norvegicus [11]; 12.6% in series [12]; 46.5% in series [13]; -5.8% in series [15]. Besides, the inhibition turned out to be 16.7% in [16]; 67.7% in series [17]; 71.3% in series [18]; 67.6% in the series filed under Homo sapiens; 40.2% in series [19]. Also, the TD50 in series [3] and in series [14] was over 30 mg/kg throughout. Besides, the ED50 in the series on Rattus norvegicus [7] was over 30 mg/kg. In addition, the solubility result in series [20] is reported as “soluble”.

Turning to `Cl.NCc1ccc(OCc2cccc(F)c2)cc1`, the inhibition was 57.2% in [1]; 9.3% in [4]; -0.5% in series [5]; -2.1% in [8]; 1.3% in [9]; -1.1% in [10]. The inhibition is 25.8% in the series filed under Rattus norvegicus [11]; -6% in series [12]; 87.3% in [13]; 5.2% in series [15]; 14% in [16]; 59.1% in series [17]. Also, the inhibition in series [18] worked out at 83.4%; in the series filed under Homo sapiens, 58.4%. Also, the TD50 in series [3] and in [14] was over 30 mg/kg throughout. Further, the ED50 in the series on Rattus norvegicus [7] was over 30 mg/kg. In addition, in series [20], the solubility result is “soluble”.

On to `Cl.NCc1ccc(OCc2ccccc2F)cc1`, for which the inhibition is 39% in series [1]; -5.2% in [2]; 10.2% in series [4]; 2.3% in series [5]; 12.7% in series [8]; 3.6% in series [9]. Also, the inhibition in [10] was -0.2%; in the series listed under Rattus norvegicus [11], -1.5%; in series [12], -7.5%; in [13] it was 82.4%; in series [15] it was 6.7%; in [16], 24.1%. Also, the inhibition is 43.5% in [17], 34.4% in series [18], 71.6% in the series listed under Homo sapiens and 33% in series [19]. Further, the TD50 in [3] was over 50 mg/kg; in series [14], over 30 mg/kg. The median effective dose (ED50) in the series with Rattus norvegicus [7] was over 30 mg/kg. The solubility result in series [20] is listed as “soluble”.

On to `Cl.NCc1ccc(OCc2ccccc2OC(F)(F)F)cc1`, for which the inhibition is 59.2% in [1]; -0.1% in series [2]; 26.8% in [4]; 3.9% in [5]; 0.5% in series [6]; 19.5% in series [8]. Also, the inhibition in [9] was 6.6%; in series [10], -2.5%; in the series listed under Rattus norvegicus [11] it was 5.9%; in series [12], 3.8%; in series [13], 49%; in [15], 15.6%. Moreover, the inhibition in series [16] was found to be 33.9%; in [17], 38.7%; in series [18], 31.4%; in the series filed under Homo sapiens it was 89.8%; in [19], 40.2%. For the same molecule, in series [14], the TD50 was over 30 mg/kg. Besides, in series [20], the solubility entry was “soluble”.
